The series has as its system MS2 coat protein. The series is described as follows: apparent Kd, MS2 coat protein; higher = weaker binding; RNA-MaP array; FMN 200 µM where present. A digest of the protocol:
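Designs were transcribed by stalled E. coli RNA polymerase on Illumina sequencing-chip clusters. They were titrated with SNAP-549-labelled MS2 coat protein from 0.7 or 1.5 nM, doubling to 3 µM, without and then with constant ligand. Buffer: 100 mM Tris-HCl pH 7.5, 80 mM KCl, 4 mM MgCl2, BSA, DTT, yeast tRNA, Tween-20. Green signal was normalised to red-channel RNA signal and control-cluster median Fmax. Apparent Kd is the median of filtered per-cluster binding-curve fits.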

The mark [1] stands for this setting: designed as: OFF switch for flavin mononucleotide, no ligand.
Where [2] appears, read: ligand present: flavin mononucleotide, designed as: OFF switch for flavin mononucleotide.
Setting [3] is: designed as: ON switch for flavin mononucleotide, no ligand.
Setting [4] is: ligand present: flavin mononucleotide, designed as: ON switch for flavin mononucleotide.

As to “GGACCGCGCAGAGUUGACGGUCGGCAGGAUAUGACAUGAGGAUCACCCAUGUGAACUCCAUUGGGUCAGAAGGGCCACGACGAA”, the apparent Kd (commonly a dissociation constant that holds for the conditions of the assay) runs as follows: under setting [1], 21.1 nM; under setting [2], 77.3 nM.
On to “AGUAAGAUGCAGAAGGUGUCAGCGAGAGCUACGACAUGAGGAUCACCCAUGUACUAGGUAGAGUACAAGGAUAUGCAUCUUACA”, for which the “apparent Kd” value reads like this: under setting [3], 324 nM; under setting [4], 24.6 nM.
In the case of “UACGACUUCGUAGGAUAUGUAUUUCAUUUCUACAUGAGGAUCACCCAUGUUUGCAUUUUUUUUUGACAGAAGGACGUAAUCGUA”, the “apparent Kd” value is 15.4 nM under setting [3] and 10.5 nM under setting [4].
For “AUUUAUGGCCAGAAGGACAUGAGGAUCACCCAUGUAGGAUAUGGACGAUUUUGCUCGGCGGUUUGUUAAGGAAGCACCGGUGGU”, the “apparent Kd” value runs as follows: under setting [3], 14.3 nM; under setting [4], 7.23 nM.
As for “AUAAUGUAAGGAUAUCAGUCGACUAGCUGCGGCUAGUCGACUGAGAAGGUACAUGAGGAUCACCCAUGUGUUCC”, the “apparent Kd” value reads like this: under setting [1], 133 nM; under setting [2], 868 nM.
In the same order, the values of “GGUGCGUAUGUGAGGAUAUGCUGGUCCUUGGCUCGGCAGAAGGCACAUGAGGAUCACCCAUGUGGUGUCGUACC” are 278 nM and 50.9 nM.
In the same order, the values of “UUAUUAAAUGUAGGAUAUGCAUAUUAUUAUUAUGCAGAAGGACAUGAGGAUCACCCAUGUAUAUUAUUAUUAUUUAUUAUUUAU” are 45.7 nM and 61.7 nM.
As to “UAGGACUUCGUAGGAUAUGUAUUUGAUUUCUACAUGAGGAUCACCCAUGUUUGCAUUUUUUUUUGACAGAAGGACGUGGUCCUA”, the “apparent Kd” value came to 16.8 nM under setting [3] and 13.2 nM under setting [4].
For “GUCGGGUGGGUAGGAUAUGGCUAUGUCUCAUUGCUAGAAGGACCAACUGCUACAUGAGGAUCACCCAUGUCGUAGUGCACCCGG”, the “apparent Kd” value under setting [3] amounted to 149 nM and the “apparent Kd” value under setting [4] was 27.5 nM.
In the case of “AGACUGAAGCAAGGAUAUUGUAAGGUUAAUGUACAAGAAGGUGCUGUUUAUGUCUCUUAACAUGAGGAUCACCCAUGUUUUGGU”, the “apparent Kd” value by setting is: under setting [3], 23.9 nM; under setting [4], 19.9 nM.
As for “ACAUGAGACUAAGGAUAUGGUGUACCUACAUGUGACAUGAGGAUCACCCAUGUGGUAAGUAUGACUCAGAAGGUAGAGAUAUGU”, the “apparent Kd” value under setting [3] was 414 nM and the “apparent Kd” value under setting [4] was determined as 37.2 nM.
In the same order, the values of “AUACAUACAAAGUUACAUGAGGAUCACCCAUGUUUAUUGGGAAGAAGGGUAACAUUAUUAGAUGUAUAGGAUAUUUCACAAUUG” are 537 nM and 275 nM.
As for “AAAUUAAGAAGAGGAUAUUGACAUGAGGAUCACCCAUGUAUUUGGGAGUGUUUACUGAAUUCUUACGAGAAGGCUUACGAACUU”, the “apparent Kd” value under setting [2] is 190 nM.
For the sequence “GUCUCGUGAGGAUAUGACGCUACUUUUUUGUUUUAGUAGAGUCAGAAGGCACAUGAGGAUCACCCAUGUGAUUC”, the “apparent Kd” value under setting [1] came out at 78.6 nM and the “apparent Kd” value under setting [2] stood at 48.7 nM.
In the same order, the values of “GUAAAUCAUGUAGGAUAUGCAUGGCGAAGCUACGCAGAAGGACAUGAGGAUCACCCAUGUUAUAGCUACCCGUUACGGUGGCAA” are 100 nM and 236 nM.
With “AUCUCGUCAGGAUAUUGGAUUUGGAUUGAAAGGUUUAGGUUUAAGAAGGGACAUGAGGAUCACCCAUGUCUGGU”, the “apparent Kd” value reads like this: under setting [1], 21.8 nM; under setting [2], 21.5 nM.
For the sequence “GAAAAACAUGAGGAUCACCCAUGUGUAAACAAGGGAGGAUAUACAAAGACGUAAGUCAAAGUAGAAGGCCUAAAAG”, the “apparent Kd” value was determined as 25 nM under setting [3] and 9.6 nM under setting [4].
On the same counts, the results for “AGCGCGGUCCACUUGGACGCCUACGAGGAUAUCCUGUCACAUGAGGAUCACCCAUGUAGGCACAUGGAGAAGGCGUAGAAAUCA” are 60.9 nM and 7.22 nM.
In the same order, the values of “ACAGAGUGAAGACAGGAUAUUCGCGAUGGCACAUGAGGAUCACCCAUGUUUUGAGCACAUAAACAGAAGAAGGGUUAAAACUCAG” are 132 nM and 13.8 nM.
In the same order, the values of “GUAGCAUACCGAGGAUAUUCAUGGAAUAAAUAAACAUGAGGAUCACCCAUGUGGCGAAAGCCUAGGGAGAAGGCGGAAUGCUAC” are 269 nM and 446 nM.
For the sequence “AAGGAUAGAGGAUAUACAUAGAUACAGAUUCAUGUAGUCCUACAUGAGGAUCACCCAUGUAGAAGGCUAUCCUA”, the “apparent Kd” value under setting [1] is 15.6 nM and the “apparent Kd” value under setting [2] was 83.8 nM.
On to “GAUUGACAUGAGGAUCACCCAUGUGAGGAUAUCGGCCGGACCUUGUUAGCUUCCAUCGUGAGAAGGCACAUAGG”, for which the “apparent Kd” value was found to be 30.4 nM under setting [1] and 31.5 nM under setting [2].
In the same order, the values of “AACUAGCUAGGAUAUACAUGAGGAUCACCCAUGUAAAAAAAAAAAAAAAAAUUUUUAUGUAGAAGGAGCUAGUA” are 34 nM and 41.2 nM.
Turning to “CAGACCGGCGCAGGAUAUGUCGACAUGAGGAUCACCCAUGUAAGCCUUGUCUGGUCCGGUGUGUGACAGAAGGGUGUCGGCCAA”, the “apparent Kd” value under setting [1] was determined as 29.5 nM and the “apparent Kd” value under setting [2] came to 21.9 nM.
Consider “GAAAACUGAGGAUAUACAUGAGGAUCACCCAUGUAGGUACGGCUUCUACAUUCGUCAUGUAGAAGGCAGUAUAA”, for which the “apparent Kd” value runs as follows: under setting [1], 18.1 nM; under setting [2], 15.7 nM.
Consider “UAAUAAAACGAUCGGCGGUCCAUACAUGAGGAUCACCCAUGUAGAAGGCACUCUACAAAGUAGAGUGAGGAUAUACAAGAUCGA”, for which the “apparent Kd” value reads like this: under setting [1], 15 nM; under setting [2], 258 nM.
On the same counts, the results for “GCCGAAAAUGUGAGGAUAUACCUAUGGAAACAUAGGUAGAAGGCACAUGAGGAUCACCCAUGUGUCCAAACGGC” are 19.9 nM and 64.6 nM.
On the same counts, the results for “CCAAAAGCUACAGGAUAUCCGACUCGGUUGUCAGGAGAAGGGUGGCAAGACAUGAGGAUCACCCAUGUAGGGUCAUCCUUGAAA” are 9.9 nM and 22.1 nM.
“GGUACUCAAAGAGUACCAAUACGAACAUGAGGAUCACCCAUGUAGGAUAUGCUACUCAAAGAGUAGCAGAAGGACAUGUGCAUA”: the “apparent Kd” value reads like this: under setting [1], 22.1 nM; under setting [2], 135 nM.
Consider “AUGGACAGCAUAGACACAUAGUAACGAGAAGGUACACAUGAGGAUCACCCAUGUACAGUCAGAAGUAAGGAUAUUGAAUGGUAG”, for which the “apparent Kd” value was determined as 36.4 nM under setting [3] and 27.4 nM under setting [4].
In the case of “GCACGGCGUGUAGGAUAUGCAUAGCAUUGCUAUGCAGAAGGACAUGAGGAUCACCCAUGUAUGUAUUCCAUACAUUUCCCGUGC”, the “apparent Kd” value reads like this: under setting [1], 6.42 nM; under setting [2], 7.31 nM.
On the same counts, the results for “GGUGCCAUGUAGAAGGCAGAUCUGAUUCAGAUCUGAGGAUAUACAUGAGGAUCACCCAUGUAAAGGCACCGCCCGAGAGUGCAA” are 7.46 nM and 17.6 nM.
As for “GUCAGCUCGUGAGGAUAUACAACACUGCUUCGGCAGUGCAUUAAGAUCACAUGAGGAUCACCCAUGUAGAAGGCACGAGCUGAU”, the “apparent Kd” value under setting [1] was 15 nM and the “apparent Kd” value under setting [2] is 313 nM.
As for “UAUGGUUAAGUCAGGAUAUACGUGCAGUUUUCUGAGUAGAAGGGACAUGAGGAUCACCCAUGUAUGGUAGUGUU”, the “apparent Kd” value under setting [1] worked out at 72.2 nM and the “apparent Kd” value under setting [2] turned out to be 73.6 nM.
Turning to “AAAGACAGACAUGAGGAUCACCCAUGUUACGAAGAUAAUGGGAGAAGGGCGAUUGCAAAGCAAUCGCAGGAUAUUCGUAUUGUC”, the “apparent Kd” value was 21.1 nM under setting [3] and 8.93 nM under setting [4].
Take “CUGCCGUAGGAGAAGGACGGCGGGUUAUUUUUGUACAUGAGGAUCACCCAUGUAGGAUAUCCUACGUCAGGCGGCCUACUACAG”: the “apparent Kd” value came to 13.7 nM under setting [1] and 19.8 nM under setting [2].
On the same counts, the results for “UCACGGAGCCUAGGAUAUACAUGAGGAUCACCCAUGUAUUAACGUUAGUGCUGGACUGAUUUGCUGUAGAAGGAGGUCACCGAA” are 20.9 nM and 43.1 nM.
In the same order, the values of “AAGAAGUCAGGAUAUCCAUGGCGGCACUUGCGUGGUGGCGUGGAGAAGGGACAUGAGGAUCACCCAUGUAAAGA” are 51.4 nM and 35.8 nM.
With “UGUCCAUAGCAGAAGGACAUGAGGAUCACCCAUGUAAUCAUACAAAUACAUGUAGGAUAUGCUAUGGACUAAGAGCGAAAGCUC”, the “apparent Kd” value under setting [1] came out at 8.28 nM and the “apparent Kd” value under setting [2] was determined as 19.1 nM.
As to “GCCAUCGCGUGAGGAUAUGCUCCGGUUUCCGGAGCAGAAGGCAUGUCAUAAGACAUGAGGAUCACCCAUGUAGUCAAGAUGGCA”, the “apparent Kd” value is 270 nM under setting [3] and 11.4 nM under setting [4].
On to “GGAAAUCAUGUAGGAUAUGCAUGGCGAAGCUACGCAGAAGGACAUGAGGAUCACCCAUGUGCUAGCUACCGGAUACGGUGGCAA”, for which the “apparent Kd” value stood at 78.8 nM under setting [1] and 288 nM under setting [2].
Turning to “UGAUGAGGUUAGAAGGUACAGAGUAGUGGACCAAACAUGAGGAUCACCCAUGUCAUGGGAGGGAGUAAGGAUAUAAAGUUGUAG”, the “apparent Kd” value is 63.7 nM under setting [1] and 51.2 nM under setting [2].
On to “AUAAAACAUGAGGAUCACCCAUGUCAGGAUAUACCAUUCCCAUGCCAGCAUUAAAAUGGUAGAAGGGACAUGGC”, for which the “apparent Kd” value is 49.2 nM under setting [1] and 27.2 nM under setting [2].
Consider “UUAUACAUGAGGAUCUCCCAUGACAUGAGGAUCACCCAUGUGCAGGAUAUACGUGAUAUAAUAUAGUAGAAGGGCAGACUAUAU”, for which the “apparent Kd” value came out at 119 nM under setting [1] and 130 nM under setting [2].
On the same counts, the results for “CCAGGCUUCGAGAAGGACAUGAGGAUCACCCAUGUGCGUGUGAAGCAGCCGUGAGGCUGCAUCAUGUAGGAUAUCGGAGUCUGU” are 72.2 nM and 391 nM.
Consider “AGUGUCAUCGAGAAGGCCUCAACAUGAGGAUCACCCAUGUUGCAAAAUGGGAGGAUAUCGCGCGCAAAACUACGUUUCGUAGCA”, for which the “apparent Kd” value is, setting by setting: under setting [3], 30.5 nM; under setting [4], 11.4 nM.
Consider “UCCUUGGUACAGAAGGACCGAGCUCCGUAGCAGGUAGGAUAUGUACAUGAGGAUCACCCAUGUCAGCGGUAAUUGCCAGUAUAC”, for which the “apparent Kd” value runs as follows: under setting [1], 54.6 nM; under setting [2], 27.7 nM.
For the sequence “CUUAGGUGUACAUGAGGAUCACCCAUGUCCCUGGUCAUUAGACAGGAUAUAUGGGCGGUCGCUUCAUAGAAGGGUUAAAUGGGU”, the “apparent Kd” value under setting [3] stood at 837 nM and the “apparent Kd” value under setting [4] was determined as 780 nM.

Values taken from the EternaBench riboswitch data.
